Test results reported in ChEMBL document CHEMBL3407352, “Identification of anthranilamide derivatives as potential factor Xa inhibitors: drug design, synthesis and biological evaluation” (Eur J Med Chem, 2015).

tested on: not listed separately; experiment: Anticoagulant activity in plasma (unknown origin) assessed as concentration required to double the time for fibrin formation; type: functional
Method in brief: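 Clotting times in plasma on automatic coagulometer per manufacturer's instructions; increasing inhibitor concentrations or solvent added to plasma, incubated 3 min at 37 °C, clotting times compared with appropriate control plasma.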

Compared with `COc1ccc(NC(=O)c2ccc(Cl)cc2)c(C(=O)Nc2ccc(N3CCCCC3=O)cc2)c1`, `COc1ccc(NC(=O)c2ccc(C(=N)N(C)C)cc2)c(C(=O)Nc2ccc(Cl)cn2)c1` [BETRIXABAN] is 3.6-fold lower in Activity: 8.7 µM for the first, 2.4 µM for the second.

target: Coagulation factor X (Homo sapiens, UniProt P00742); experiment: Inhibition of human factor 10a using acromogenic substrate S-2222 preincubated for 30 mins before substrate addition measured after 20 mins by spectrophotometry
Sequence (P00742 41-179 limits assumed): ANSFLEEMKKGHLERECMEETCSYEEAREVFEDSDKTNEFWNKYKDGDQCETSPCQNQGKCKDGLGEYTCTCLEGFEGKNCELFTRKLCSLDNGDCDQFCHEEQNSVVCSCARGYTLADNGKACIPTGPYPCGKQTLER
Sequence (P00742 235-488 limits assumed): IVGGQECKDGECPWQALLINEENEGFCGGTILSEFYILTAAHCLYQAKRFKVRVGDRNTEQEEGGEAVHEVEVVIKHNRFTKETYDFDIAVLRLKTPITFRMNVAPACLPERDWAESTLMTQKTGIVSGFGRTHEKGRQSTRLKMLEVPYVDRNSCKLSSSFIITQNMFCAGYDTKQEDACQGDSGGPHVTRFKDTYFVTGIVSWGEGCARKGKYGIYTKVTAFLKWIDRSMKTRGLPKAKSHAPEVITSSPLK

First: COc1ccc(NC(=O)c2ccccc2)c(C(=O)Nc2ccc(N3CCCCC3=O)cc2)c1
Second: COc1ccc(NC(=O)c2cccc(Cl)c2)c(C(=O)Nc2ccc(N3CCCCC3=O)cc2)c1
The IC50 of the first is 2.8-fold higher: 521 nM for the first, 183 nM for the second. The second is the more potent here.

Going from `COc1ccc(NC(=O)C(=O)Nc2ccc(Cl)cc2)c(C(=O)Nc2ccc(N3CCOCC3=O)cc2)c1` to `COc1ccc(NC(=O)C(=O)Nc2ccc(F)cc2)c(C(=O)Nc2ccc(N3CCOCC3=O)cc2)c1`, the IC50 rises from 452 nM to 678 nM (1.5-fold). The first is the more potent here.

`CN1CCC2N=C(C(=O)N[C@@H]3CCCC[C@@H]3CNC(=O)c3ccc(Cl)s3)SC2C1` (stereo partly drawn) and `COc1ccc(NC(=O)c2ccc(Cl)cc2)c(C(=O)Nc2ccc(N3CCCCC3=O)cc2)c1` are within 1.5-fold of each other in IC50: 27 nM for the first, 23 nM for the second.

Compared with `COc1cccc(C(=O)Nc2ccc(OC)cc2C(=O)Nc2ccc(N3CCCCC3=O)cc2)c1`, `COc1ccc(NC(=O)C(=O)Nc2ccc(OC)cc2C(=O)Nc2ccc(N3CCOCC3=O)cc2)cc1` is 1.6-fold higher in IC50: 378 nM for the first, 612 nM for the second.

`COc1ccc(NC(=O)C(=O)Nc2ccccc2Cl)c(C(=O)Nc2ccc(N3CCOCC3=O)cc2)c1` and `COc1ccc(NC(=O)C(=O)Nc2ccccc2OC)c(C(=O)Nc2ccc(N3CCOCC3=O)cc2)c1` are within 1.5-fold of each other in IC50: 798 nM for the first, 828 nM for the second.

Going from `COc1ccc(NC(=O)C(=O)Nc2cccc(Cl)c2)c(C(=O)Nc2ccc(N3CCOCC3=O)cc2)c1` to `COc1ccc(NC(=O)C(=O)Nc2ccccc2)c(C(=O)Nc2ccc(N3CCOCC3=O)cc2)c1`, the IC50 rises from 621 nM to 1120 nM (1.8-fold).

In the case of `COc1ccc(NC(=O)C(=O)Nc2ccc(Cl)cn2)c(C(=O)Nc2ccc(N3CCOCC3=O)cc2)c1`, the IC50 is reported as 298 nM.

Work on `C[C@@H](C(=O)N1CCOCC1)N1CC[C@H](NS(=O)(=O)C2=Nc3ccc(Cl)cc3C2)C1=O` yielded a Ki of 90 nM.

target: Prothrombin (Homo sapiens, UniProt P00734); experiment: Inhibition of human thrombin using acromogenic substrate S-2238 preincubated for 30 mins before substrate addition measured after 20 mins by spectrophotometry
Method in brief: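 Compounds prepared at 10 mM, serially diluted to twelve concentrations in 50 mM Tris-Cl, 100 mM NaCl, 0.1% BSA, pH 7.4; mixed with enzyme (final: human fXa 0.003 U/mL; human thrombin 0.125 U/mL), incubated 30 min at 37 °C. Reaction started with chromogenic substrate (fXa: S-2222; thrombin: S-2238), monitored continuously 20 min at 405 nm; IC50 from mean of duplicates.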

Going from `COc1ccc(NC(=O)c2ccc(Cl)cc2)c(C(=O)Nc2ccc(N3CCCCC3=O)cc2)c1` to `COc1ccc(NC(=O)c2ccc(C(=N)N(C)C)cc2)c(C(=O)Nc2ccc(Cl)cn2)c1` [BETRIXABAN], the IC50 falls from 48000 nM to 18000 nM (2.7-fold). The second is the more potent here.
